Assay results published in ChEMBL document CHEMBL2157880, “Synthesis, antimycobacterial and antibacterial activity of ciprofloxacin derivatives containing a N-substituted benzyl moiety” (2012).

Tests used:
Type in all cases: functional
[1] = tested on: Mycobacterium tuberculosis; experiment: Antimycobacterial activity against Mycobacterium tuberculosis H37Rv ATCC 27294 by microplate alamar blue assay
In short: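 Microplate Alamar Blue fluorescence assay on strain H37Rv ATCC 27294. MIC was the lowest concentration cutting fluorescence by ≥90% against the mean of replicate bacterium-only controls.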

[2] = tested on: Staphylococcus aureus; experiment: Antibacterial activity against Staphylococcus aureus ATCC 2592 after 18 to 24 hrs by NCCLS method
In short: (§1)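 Standard NCCLS (M100-S11) MIC testing against Gram-positive and Gram-negative strains. Plates were incubated at 35 °C for 18–24 h. The MIC was read as the lowest concentration giving complete inhibition of visible bacterial growth.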

[3] = tested on: Staphylococcus aureus; experiment: Antibacterial activity against methicillin-sensitive Staphylococcus aureus 10-11 after 18 to 24 hrs by NCCLS method; in short: as §1
[4] = tested on: Staphylococcus aureus; experiment: Antibacterial activity against methicillin-sensitive Staphylococcus aureus 10-13 after 18 to 24 hrs by NCCLS method; in short: as §1
[5] = tested on: Staphylococcus aureus; experiment: Antibacterial activity against methicillin-sensitive Staphylococcus aureus 10-14 after 18 to 24 hrs by NCCLS method; in short: as §1
[6] = tested on: Staphylococcus aureus; experiment: Antibacterial activity against methicillin-resistant Staphylococcus aureus 10-11 after 18 to 24 hrs by NCCLS method
In short: (§2)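 Incubated at 35 °C for 18–24 h under NCCLS (M100-S11) standards. MIC was read as the lowest concentration giving complete inhibition of visible bacterial growth.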

[7] = tested on: Staphylococcus aureus; experiment: Antibacterial activity against methicillin-resistant Staphylococcus aureus 10-13 after 18 to 24 hrs by NCCLS method; in short: as §2
[8] = tested on: Staphylococcus aureus; experiment: Antibacterial activity against methicillin-resistant Staphylococcus aureus 10-15 after 18 to 24 hrs by NCCLS method; in short: as §2
[9] = tested on: Staphylococcus epidermidis; experiment: Antibacterial activity against methicillin-sensitive Staphylococcus epidermidis 10-11 after 18 to 24 hrs by NCCLS method; in short: as §1
[10] = tested on: Staphylococcus epidermidis; experiment: Antibacterial activity against methicillin-sensitive Staphylococcus epidermidis 10-15 after 18 to 24 hrs by NCCLS method; in short: as §2
[11] = tested on: Staphylococcus epidermidis; experiment: Antibacterial activity against methicillin-resistant Staphylococcus epidermidis 10-10 after 18 to 24 hrs by NCCLS method; in short: as §2
[12] = tested on: Staphylococcus epidermidis; experiment: Antibacterial activity against methicillin-resistant Staphylococcus epidermidis 10-13 after 18 to 24 hrs by NCCLS method; in short: as §2
[13] = tested on: Enterococcus faecalis; experiment: Antibacterial activity against Enterococcus faecalis 10-5 after 18 to 24 hrs by NCCLS method; in short: as §1
[14] = tested on: Enterococcus faecalis; experiment: Antibacterial activity against Enterococcus faecalis 10-6 after 18 to 24 hrs by NCCLS method; in short: as §1
[15] = tested on: Enterococcus faecalis; experiment: Antibacterial activity against Enterococcus faecalis 10-7 after 18 to 24 hrs by NCCLS method; in short: as §1
[16] = tested on: Enterococcus faecium; experiment: Antibacterial activity against Enterococcus faecium 10-6 after 18 to 24 hrs by NCCLS method; in short: as §1
[17] = tested on: Enterococcus faecium; experiment: Antibacterial activity against Enterococcus faecium 10-9 after 18 to 24 hrs by NCCLS method; in short: as §1
[18] = tested on: Streptococcus pneumoniae; experiment: Antibacterial activity against Streptococcus pneumoniae 10-1 after 18 to 24 hrs by NCCLS method; in short: as §1
[19] = tested on: Streptococcus pneumoniae; experiment: Antibacterial activity against Streptococcus pneumoniae 10-6 after 18 to 24 hrs by NCCLS method; in short: as §1
[20] = tested on: Staphylococcus aureus; experiment: Ratio of compound MIC to ciprofloxacin MIC for Staphylococcus aureus ATCC 2592
[21] = tested on: Staphylococcus aureus; experiment: Ratio of compound MIC to ciprofloxacin MIC for methicillin-sensitive Staphylococcus aureus 10-11
[22] = tested on: Staphylococcus aureus; experiment: Ratio of compound MIC to ciprofloxacin MIC for methicillin-sensitive Staphylococcus aureus 10-13
[23] = tested on: Staphylococcus aureus; experiment: Ratio of compound MIC to ciprofloxacin MIC for methicillin-sensitive Staphylococcus aureus 10-14
[24] = tested on: Staphylococcus epidermidis; experiment: Ratio of compound MIC to ciprofloxacin MIC for methicillin-sensitive Staphylococcus epidermidis 10-11
[25] = tested on: Staphylococcus epidermidis; experiment: Ratio of compound MIC to ciprofloxacin MIC for methicillin-sensitive Staphylococcus epidermidis 10-15
[26] = tested on: Enterococcus faecalis; experiment: Ratio of compound MIC to ciprofloxacin MIC for Enterococcus faecalis 10-5
[27] = tested on: Enterococcus faecalis; experiment: Ratio of compound MIC to ciprofloxacin MIC for Enterococcus faecalis 10-6
[28] = tested on: Enterococcus faecalis; experiment: Ratio of compound MIC to ciprofloxacin MIC for Enterococcus faecalis 10-7
[29] = tested on: Enterococcus faecium; experiment: Ratio of compound MIC to ciprofloxacin MIC for Enterococcus faecium 10-6
[30] = tested on: Enterococcus faecium; experiment: Ratio of compound MIC to ciprofloxacin MIC for Enterococcus faecium 10-9
[31] = tested on: Streptococcus pneumoniae; experiment: Ratio of compound MIC to ciprofloxacin MIC for Streptococcus pneumoniae 10-1
[32] = tested on: Streptococcus pneumoniae; experiment: Ratio of compound MIC to ciprofloxacin MIC for Streptococcus pneumoniae 10-6
[33] = tested on: Escherichia coli; experiment: Antibacterial activity against Escherichia coli ATCC 25922 after 18 to 24 hrs by NCCLS method; in short: as §1
[34] = tested on: Escherichia coli; experiment: Antibacterial activity against Escherichia coli 10-1 after 18 to 24 hrs by NCCLS method; in short: as §1
[35] = tested on: Escherichia coli; experiment: Antibacterial activity against Escherichia coli 10-2 after 18 to 24 hrs by NCCLS method; in short: as §1
[36] = tested on: Escherichia coli; experiment: Antibacterial activity against Escherichia coli 10-3 after 18 to 24 hrs by NCCLS method; in short: as §1
[37] = tested on: Escherichia coli; experiment: Antibacterial activity against extended spectrum beta-lactamases producing Escherichia coli 10-2 after 18 to 24 hrs by NCCLS method; in short: as §1
[38] = tested on: Escherichia coli; experiment: Antibacterial activity against extended spectrum beta-lactamases producing Escherichia coli 10-3 after 18 to 24 hrs by NCCLS method; in short: as §1
[39] = tested on: Escherichia coli; experiment: Antibacterial activity against extended spectrum beta-lactamases producing Escherichia coli 10-4 after 18 to 24 hrs by NCCLS method; in short: as §1
[40] = tested on: Klebsiella pneumoniae; experiment: Antibacterial activity against Klebsiella pneumoniae 10-2 after 18 to 24 hrs by NCCLS method; in short: as §1
[41] = tested on: Klebsiella pneumoniae; experiment: Antibacterial activity against Klebsiella pneumoniae 10-3 after 18 to 24 hrs by NCCLS method; in short: as §1
[42] = tested on: Klebsiella pneumoniae; experiment: Antibacterial activity against Klebsiella pneumoniae 10-4 after 18 to 24 hrs by NCCLS method; in short: as §1
[43] = tested on: Klebsiella pneumoniae; experiment: Antibacterial activity against extended spectrum beta-lactamases producing Klebsiella pneumoniae 10-1 after 18 to 24 hrs by NCCLS method; in short: as §1
[44] = tested on: Klebsiella pneumoniae; experiment: Antibacterial activity against extended spectrum beta-lactamases producing Klebsiella pneumoniae 10-2 after 18 to 24 hrs by NCCLS method; in short: as §1
[45] = tested on: Klebsiella pneumoniae; experiment: Antibacterial activity against extended spectrum beta-lactamases producing Klebsiella pneumoniae 10-3 after 18 to 24 hrs by NCCLS method; in short: as §1
[46] = tested on: Pseudomonas aeruginosa; experiment: Antibacterial activity against Pseudomonas aeruginosa 10-5 after 18 to 24 hrs by NCCLS method; in short: as §1
[47] = tested on: Pseudomonas aeruginosa; experiment: Antibacterial activity against Pseudomonas aeruginosa 10-9 after 18 to 24 hrs by NCCLS method; in short: as §1
[48] = tested on: Pseudomonas aeruginosa; experiment: Antibacterial activity against Pseudomonas aeruginosa 10-12 after 18 to 24 hrs by NCCLS method; in short: as §1
[49] = tested on: Pseudomonas aeruginosa; experiment: Antibacterial activity against Pseudomonas aeruginosa 10-15 after 18 to 24 hrs by NCCLS method; in short: as §1
[50] = tested on: Pseudomonas aeruginosa; experiment: Antibacterial activity against Pseudomonas aeruginosa 10-18 after 18 to 24 hrs by NCCLS method; in short: as §1
[51] = tested on: Pseudomonas aeruginosa; experiment: Antibacterial activity against Pseudomonas aeruginosa 10-20 after 18 to 24 hrs by NCCLS method; in short: as §1

COc1ccc(CN2CCN(c3cc4c(cc3F)c(=O)c(C(=O)O)cn4C3CC3)CC2)cc1
0.5 µg/mL: MIC [9]
0.125 µg/mL: MIC [3] | MIC [33]
32 µg/mL: MIC [14]
16 µg/mL: MIC [6] | MIC [7] | MIC [17] | MIC [19]
2: Ratio [20] | Ratio [21] | Ratio [22] | Ratio [23] | Ratio [24] | Ratio [25] | Ratio [26] | Ratio [27] | Ratio [28] | Ratio [29] | Ratio [30] | Ratio [31] | Ratio [32]
0.06 µg/mL: MIC [2]
4 µg/mL: MIC [8] | MIC [13] | MIC [41] | MIC [46] | MIC [47] | MIC [50] | MIC [51]
0.25 µg/mL: MIC [4] | MIC [5]
1 µg/mL: MIC [1] | MIC [16] | MIC [18]
8 µg/mL: MIC [10] | MIC [11] | MIC [12] | MIC [15] | MIC [35] | MIC [36] | MIC [39]
2 µg/mL: MIC [48] | MIC [49]
> 128 µg/mL: MIC [34] | MIC [37] | MIC [38] | MIC [40] | MIC [42] | MIC [43] | MIC [44] | MIC [45]
